Reference: ChEMBL document CHEMBL1143237, “Sulfonamide-1,2,4-triazole derivatives as antifungal and antibacterial agents: synthesis, biological evaluation, lipophilicity, and conformational studies” (Bioorg Med Chem, 2008)
≈ marks a conversion by molar mass, not a printed value.

Columns and labels:
[1] = Partition coefficient, log P of the compound; assay type: physicochemical; conditions: octanol/water
How it was run: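 Calculated, not measured: AlogP, IAlogP, ClogP, Cosmo logP, mlogP, Kowwin and XlogP were computed and averaged.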

Trichoderma viride = assay: Antifungal activity against Trichoderma viride IAM 5061 after 72 hrs by microdilution test; assay type: functional
How it was run: (§1)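 Modified microdilution in malt broth. Spores were washed from malt agar with sterile 0.85% saline containing 0.1% Tween 80 and adjusted to about 1.0 × 10⁵ per well. Compounds were dissolved in DMSO and tested at […] µg/ml. Incubation 72 h at 28 °C. MIC is the lowest concentration with no visible growth under a binocular microscope. MFC by 2 µl subculture and a further 72 h at 28 °C.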

Enterobacter cloacae = assay: Antibacterial activity against Enterobacter cloacae after 24 hrs by microdilution test; assay type: functional
How it was run: (§2)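 Broth microdilution in LB medium in 96-well plates. Inoculum 1.0 × 10⁴ CFU per well, from a suspension set to 1.0 × 10⁵ CFU/ml in sterile saline. Compounds at […] µg/ml. Incubation 24 h at 28 °C. MIC is the lowest concentration with no visible growth under a binocular microscope. MBC by subculturing 2 µl into fresh broth for a further 72 h. OD540 read against blank. DMSO negative control.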

Micrococcus luteus = assay: Antibacterial activity against Micrococcus flavus ATCC 10240 after 24 hrs by microdilution test; assay type: functional; conditions: ATCC 10240, 24 h; how it was run: as §2
Aspergillus versicolor = assay: Antifungal activity against Aspergillus versicolor ATCC 11730 after 72 hrs by microdilution test; assay type: functional; conditions: ATCC 11730, 72 h; how it was run: as §1
Escherichia coli = assay: Antibacterial activity against Escherichia coli ATCC 35210 after 24 hrs by microdilution test; assay type: functional; conditions: ATCC 35210, 24 h; how it was run: as §2
[2] = tested on: Staphylococcus epidermidis; assay: Antibacterial activity against Staphylococcus epidermidis ATCC 12228 after 24 hrs by microdilution test; assay type: functional; conditions: ATCC 12228, 24 h; how it was run: as §2
Aspergillus niger = assay: Antifungal activity against Aspergillus niger ATCC 6275 after 72 hrs by microdilution test; assay type: functional; conditions: ATCC 6275, 72 h; how it was run: as §1
Salmonella enteritidis = assay: Antibacterial activity against Salmonella enteritidis ATCC 13076 after 24 hrs by microdilution test; assay type: functional, Salmonella enterica subsp. enterica serovar Enteritidis; conditions: Salmonella enterica, ATCC 13076, 24 h; how it was run: as §2
Aspergillus ochraceus = assay: Antifungal activity against Aspergillus ochraceus ATCC 12066 after 72 hrs by microdilution test; assay type: functional; conditions: ATCC 12066, 72 h; how it was run: as §1
Bacillus cereus = assay: Antibacterial activity against Bacillus cereus ATCC 10907 after 24 hrs by microdilution test; conditions: ATCC 10907, 24 h
Aspergillus flavus = assay: Antifungal activity against Aspergillus flavus ATCC 9643 after 72 hrs by microdilution test; assay type: functional; conditions: ATCC 9643, 72 h; how it was run: as §1
Salmonella typhimurium = assay: Antibacterial activity against Salmonella Typhimurium ATCC 13311 after 24 hrs by microdilution test; assay type: functional, Salmonella enterica subsp. enterica serovar Typhimurium; conditions: Salmonella enterica, ATCC 13311, 24 h; how it was run: as §2
Talaromyces funiculosus = assay: Antifungal activity against Penicillium funiculosum ATCC 36839 after 72 hrs by microdilution test; assay type: functional; conditions: ATCC 36839, 72 h; how it was run: as §1

| Compound | logP [1] | MFC (Trichoderma viride) [µg/mL] | MIC (Trichoderma viride) [µg/mL] | MBC (Enterobacter cloacae) [µg/mL] | MIC (Enterobacter cloacae) [µg/mL] | MBC (Micrococcus luteus) [µg/mL] | MIC (Micrococcus luteus) [µg/mL] | MFC (Aspergillus versicolor) [µg/mL] | MIC (Aspergillus versicolor) [µg/mL] | MBC (Escherichia coli) [µg/mL] | MIC (Escherichia coli) [µg/mL] | MBC [2] [µg/mL] | MIC [2] [µg/mL] | MFC (Aspergillus niger) [µg/mL] | MIC (Aspergillus niger) [µg/mL] | MBC (Salmonella enteritidis) [µg/mL] | MIC (Salmonella enteritidis) [µg/mL] | MFC (Aspergillus ochraceus) [µg/mL] | MIC (Aspergillus ochraceus) [µg/mL] | MBC (Bacillus cereus) [µg/mL] | also measured |
| --- | --- | --- | --- | --- | --- | --- | --- | --- | --- | --- | --- | --- | --- | --- | --- | --- | --- | --- | --- | --- | --- |
| COc1cc(Cc2n[nH]c(=S)n2-c2ccccc2)c(S(=O)(=O)N(C)C)cc1OC | 1.72 | 100 (≈ 230 µM) | 50 (≈ 115 µM) | 100 (≈ 230 µM) | 100 (≈ 230 µM) | 150 (≈ 345 µM) | 150 (≈ 345 µM) | 150 (≈ 345 µM) | 100 (≈ 230 µM) | 150 (≈ 345 µM) | 100 (≈ 230 µM) | 150 (≈ 345 µM) | 150 (≈ 345 µM) | 150 (≈ 345 µM) | 100 (≈ 230 µM) | 150 (≈ 345 µM) | 150 (≈ 345 µM) | 150 (≈ 345 µM) | 100 (≈ 230 µM) | 150 (≈ 345 µM) | MIC (Bacillus cereus): 150 µg/mL (≈ 345 µM); MFC (Aspergillus flavus): 100 µg/mL (≈ 230 µM); MIC (Aspergillus flavus): 50 µg/mL (≈ 115 µM); MBC (Salmonella typhimurium): 150 µg/mL (≈ 345 µM); MIC (Salmonella typhimurium): 100 µg/mL (≈ 230 µM); MFC (Talaromyces funiculosus): 100 µg/mL (≈ 230 µM); MIC (Talaromyces funiculosus): 100 µg/mL (≈ 230 µM) |
| COc1cc(Cc2n[nH]c(=S)n2-c2ccc(Cl)cc2)c(S(=O)(=O)N2CCOCC2)cc1OC | 2.25 | 150 (≈ 294 µM) | 100 (≈ 196 µM) | 100 (≈ 196 µM) | 100 (≈ 196 µM) | 150 (≈ 294 µM) | 150 (≈ 294 µM) | 150 (≈ 294 µM) | 100 (≈ 196 µM) | 150 (≈ 294 µM) | 100 (≈ 196 µM) | 150 (≈ 294 µM) | 150 (≈ 294 µM) | 150 (≈ 294 µM) | 150 (≈ 294 µM) | 150 (≈ 294 µM) | 150 (≈ 294 µM) | 150 (≈ 294 µM) | 100 (≈ 196 µM) | 150 (≈ 294 µM) | MIC (Bacillus cereus): 150 µg/mL (≈ 294 µM); MFC (Aspergillus flavus): 150 µg/mL (≈ 294 µM); MIC (Aspergillus flavus): 100 µg/mL (≈ 196 µM); MBC (Salmonella typhimurium): 150 µg/mL (≈ 294 µM); MIC (Salmonella typhimurium): 100 µg/mL (≈ 196 µM); MFC (Talaromyces funiculosus): 150 µg/mL (≈ 294 µM); MIC (Talaromyces funiculosus): 100 µg/mL (≈ 196 µM) |
| COc1cc(Cc2n[nH]c(=S)n2-c2ccc(Cl)cc2)c(S(=O)(=O)N2CCCCC2)cc1OC | 3.31 | 150 (≈ 295 µM) | 100 (≈ 196 µM) | 100 (≈ 196 µM) | 100 (≈ 196 µM) | 150 (≈ 295 µM) | 150 (≈ 295 µM) | 150 (≈ 295 µM) | 100 (≈ 196 µM) | 150 (≈ 295 µM) | 100 (≈ 196 µM) | 150 (≈ 295 µM) | 150 (≈ 295 µM) | 150 (≈ 295 µM) | 100 (≈ 196 µM) | 150 (≈ 295 µM) | 150 (≈ 295 µM) | 150 (≈ 295 µM) | 100 (≈ 196 µM) | 150 (≈ 295 µM) | MIC (Bacillus cereus): 150 µg/mL (≈ 295 µM); MFC (Aspergillus flavus): 150 µg/mL (≈ 295 µM); MIC (Aspergillus flavus): 100 µg/mL (≈ 196 µM); MBC (Salmonella typhimurium): 150 µg/mL (≈ 295 µM); MIC (Salmonella typhimurium): 100 µg/mL (≈ 196 µM); MFC (Talaromyces funiculosus): 150 µg/mL (≈ 295 µM); MIC (Talaromyces funiculosus): 100 µg/mL (≈ 196 µM) |
| COc1cc(Cc2n[nH]c(=S)n2-c2ccccc2)c(S(=O)(=O)N2CCCC2)cc1OC | 2.13 | 150 (≈ 326 µM) | 150 (≈ 326 µM) | 100 (≈ 217 µM) | 100 (≈ 217 µM) | 150 (≈ 326 µM) | 150 (≈ 326 µM) | 150 (≈ 326 µM) | 100 (≈ 217 µM) | 150 (≈ 326 µM) | 150 (≈ 326 µM) | 150 (≈ 326 µM) | 150 (≈ 326 µM) | 150 (≈ 326 µM) | 150 (≈ 326 µM) | 150 (≈ 326 µM) | 150 (≈ 326 µM) | 150 (≈ 326 µM) | 100 (≈ 217 µM) | 150 (≈ 326 µM) | MIC (Bacillus cereus): 150 µg/mL (≈ 326 µM); MFC (Aspergillus flavus): 150 µg/mL (≈ 326 µM); MIC (Aspergillus flavus): 100 µg/mL (≈ 217 µM); MBC (Salmonella typhimurium): 150 µg/mL (≈ 326 µM); MIC (Salmonella typhimurium): 150 µg/mL (≈ 326 µM); MFC (Talaromyces funiculosus): 150 µg/mL (≈ 326 µM); MIC (Talaromyces funiculosus): 100 µg/mL (≈ 217 µM) |
